Data as given in publication PMC4958353 (Drug Design, Development and Therapy, 2016).
In brackets after ≈: the same amount, converted by molar mass.

Assays:
[1] = system: M. tuberculosis H37Rv; assay: microplate Alamar Blue assay, in vitro anti-TB activity; format: cell-based; conditions: Mycobacterium tuberculosis
[2] = in vitro; conditions: human
[3] = pKa by reverse-phase HPLC; format: physicochemical
[4] = molecular target: human serum albumin (Homo sapiens, UniProt P02768); assay: protein binding by reverse-phase HPLC on human serum albumin column; format: in vitro ADME
Sequence of human serum albumin (P02768 25-609): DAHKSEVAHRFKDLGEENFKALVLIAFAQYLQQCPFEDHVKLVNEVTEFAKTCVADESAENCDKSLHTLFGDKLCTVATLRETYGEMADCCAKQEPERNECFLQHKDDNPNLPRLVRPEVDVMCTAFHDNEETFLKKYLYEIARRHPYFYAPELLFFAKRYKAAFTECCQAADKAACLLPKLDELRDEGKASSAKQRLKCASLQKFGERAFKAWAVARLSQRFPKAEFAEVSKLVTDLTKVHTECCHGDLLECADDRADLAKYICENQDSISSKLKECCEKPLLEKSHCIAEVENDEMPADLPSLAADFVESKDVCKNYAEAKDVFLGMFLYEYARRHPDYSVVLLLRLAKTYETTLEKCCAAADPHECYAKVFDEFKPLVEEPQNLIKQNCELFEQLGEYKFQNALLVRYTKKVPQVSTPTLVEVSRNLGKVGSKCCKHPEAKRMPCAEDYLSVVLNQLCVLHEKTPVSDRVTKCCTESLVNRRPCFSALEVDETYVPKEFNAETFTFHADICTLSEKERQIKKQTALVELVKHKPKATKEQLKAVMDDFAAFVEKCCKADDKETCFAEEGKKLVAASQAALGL

[5] = human liver microsomal stability; format: in vitro ADME; conditions: HLM incubation
Procedure, shortened: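 Test compound incubated with human liver microsomes. The percentage of parent compound remaining was read at 15 min, 30 min, 1 h and 2 h of incubation.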

[6] = compared with compound 10b (90.5%); cited from earlier work

Row | Structure (SMILES) | MIC [1] [µg/mL] | CC50 [2] [µg/mL] | other results
1 | Cc1ccc(C(CC(=O)c2cccc(Oc3ccccc3)c2)C(N)=O)cc1 (centres unmarked) [Compound 5b, 4-Oxo-4-(3-phenoxyphenyl)-2-p-tolylbutanamide] | > 100 | > 300 | –
2 | Cc1ccc(C(CC(=O)c2ccc(Oc3ccccc3)c(O)c2)C(N)=O)cc1 (centres unmarked) [Compound 10b, 4-(3-Hydroxy-4-phenoxyphenyl)-4-oxo-2-p-tolylbutanamide] | 12.5 (≈ 33.3 µM) | > 300 | pKa [3]: 7.59; fraction unbound [4]: 0.095; Percentage remaining ([5]; 15 minutes): 70.18%; Percentage remaining ([5]; 30 minutes): 57.49%; Percentage remaining ([5]; 1 hour): 50.68%; Percentage remaining ([5]; 2 hours): 40.35%
3 | COc1ccc(C(CC(=O)c2ccc(Oc3ccccc3)c(O)c2)C(N)=O)cc1 (centres unmarked) [Compound 10c, 4-(3-Hydroxy-4-phenoxyphenyl)-2-(4-methoxyphenyl)-4-oxobutanamide] | 25 (≈ 63.9 µM) | 261 (≈ 666 µM) | –
4 | Oc1cc(Cl)ccc1Oc1ccc(Cl)cc1Cl [Triclosan, reference compound] | 12.5 (≈ 43.2 µM) | > 300 | plasma protein binding [6]: even higher than compound 10b
5 | NC(=O)C(CC(=O)c1ccc(Oc2ccccc2)c(O)c1)c1ccccc1 (centres unmarked) [Compound 10a, 4-(3-Hydroxy-4-phenoxyphenyl)-4-oxo-2-phenylbutanamide] | 20 (≈ 55.3 µM) | > 300 | –
6 | NNC(=O)c1ccncc1 [Isoniazid, reference compound] | 0.125 (≈ 0.911 µM) | – | –
7 | NC(=O)C(CC(=O)c1cccc(Oc2ccccc2)c1)c1ccccc1 (centres unmarked) [Compound 5a, 4-Oxo-4-(3-phenoxyphenyl)-2-phenylbutanamide] | > 100 | > 300 | –
